The subject of the series is MS2 coat protein. Put plainly: apparent Kd, MS2 coat protein; higher = weaker binding; RNA-MaP array; FMN 200 µM where present. In outline: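 Green signal was scaled to red-channel RNA signal and control-cluster median Fmax, and the apparent Kd was taken as the median of filtered per-cluster binding-curve fits. The binding series used SNAP-549-labelled MS2 coat protein from 0.7 or 1.5 nM, doubling to 3 µM, on designs transcribed by stalled E. coli RNA polymerase on Illumina sequencing-chip clusters. Each series ran without and then with constant ligand in 100 mM Tris-HCl pH 7.5, 80 mM KCl, 4 mM MgCl2, BSA, DTT, yeast tRNA and Tween-20.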

The mark [1] stands for this setting: designed as: ON switch for flavin mononucleotide, no ligand.
Setting [2] is: ligand present: flavin mononucleotide, designed as: ON switch for flavin mononucleotide.
Where [3] appears, read: designed as: OFF switch for flavin mononucleotide, no ligand.
The mark [4] stands for this setting: ligand present: flavin mononucleotide, designed as: OFF switch for flavin mononucleotide.

Turning to “GGGUACAUGGGAGGAUAUCCUCAAGAGACAUGAGGAUCACCCAUGUAUUAUAAGCCUAAUGGCAUGGAGAAGGCCCAUGUACCG”, the apparent Kd (usually the concentration giving half-maximal binding under the conditions of the assay) under setting [1] was found to be 397 nM and the “apparent Kd” value under setting [2] came to 69.7 nM.

On to “CUUUUGUGAGGAUAUCGGUAGUAAUACAAUAGUAUUACUACUGAGAAGGCACAUGAGGAUCACCCAUGUUCCUC”, for which the “apparent Kd” value by setting is: under setting [3], 49.2 nM; under setting [4], 305 nM.

Consider “AUAAUACAUGAGGAUCACCCAUGUAAUUUAACUUGUAAGAUCAAGGAUAUCAGCUCGUUUAGAGCUGAGAAGGUGAUCACAUGU”, for which the “apparent Kd” value came out at 187 nM under setting [1] and 292 nM under setting [2].

For “AGUGUCAUCGAGAAGGCCUCAUGAACAUGAGGAUCACCCAUGUAAGAUGGGAGGAUAUCGAUGAUACAGCUACGUUUCGUAGCA”, the “apparent Kd” value is, setting by setting: under setting [1], 51.1 nM; under setting [2], 31.9 nM.

Regarding “UAUUUGUCAGGAUAUGAGUCGUAGAACAAUAGUACUACGUCUCAGAAGGGACAUGAGGAUCACCCAUGUGCCUC”, the “apparent Kd” value by setting is: under setting [3], 25.5 nM; under setting [4], 217 nM.

Take “GAUUAACAUGAGGAUCACCCAUGUCGUUUAAUGGGAGGAUAUACGUGGACCGUAGUCCGCGUAGAAGGCCUAAUUG”: the “apparent Kd” value reads like this: under setting [1], 90.8 nM; under setting [2], 26.9 nM.

“UAUUUUUAUGUAAGGAUAUGGGUUUGGUUGCGGGCUUAGAAGGUACAUGAGGAUCACCCAUGUAUUUUGUGCGU”: the “apparent Kd” value reads like this: under setting [3], 16.9 nM; under setting [4], 18.3 nM.

Take “GGAAAUCAUGUAGGAUAUGCAUGGCGAAGCUACGCAGAAGGACAUGAGGAUCACCCAUGUUCUAGCGUCUGAGUUCAGAUGCAA”: the “apparent Kd” value stood at 20.4 nM under setting [3] and 56.3 nM under setting [4].

With “AAAGCGGGAUAGAAGGUCUGCUUGGUGUAUUACAUGAGGAUCACCCAUGUAGAAGGAUAUAUCUCAUUCUUGGGCUCACCCAAA”, the “apparent Kd” value by setting is: under setting [3], 208 nM; under setting [4], 367 nM.

As to “UCUGGUCGAGGAUAUACAUAACGUGCUUCGGCACGAGAUCUACAUGAGGAUCACCCAUGUAGAAGGCGACCAGA”, the “apparent Kd” value runs as follows: under setting [3], 16.7 nM; under setting [4], 46.7 nM.

Take “UCGUAUACACAAGGAUAUCGAUGGCUUGUAGAUCCUACAUGAGGAUCACCCAUGUUUUUAUAUUGUGAGAAGGUGUAGUGUCGU”: the “apparent Kd” value came out at 1320 nM under setting [1] and 1210 nM under setting [2].

In the case of “AACGUGGCUUAGGAUAUUGCUACGCAAAAGUAACAAGAAGGAGGCACAUGAGGAUCACCCAUGUGAUUCGUUGA”, the “apparent Kd” value under setting [3] worked out at 19.8 nM and the “apparent Kd” value under setting [4] was determined as 44.9 nM.

Regarding “GUACGUGGACAGAAGGCGACAUGAGGAUCACCCAUGUUGGCUCGGGUAUGACCAAUCCGCAUGAUUGAGGAUAUGUCUGCGGGC”, the “apparent Kd” value was 9.07 nM under setting [3] and 62.4 nM under setting [4].

“ACAUAGUUAGGAUAUGCUGCUCGUCACUUGCGUGAUGAGUAGCAGAAGGAACAUGAGGAUCACCCAUGUAAAGA”: the “apparent Kd” value by setting is: under setting [3], 29.9 nM; under setting [4], 29.5 nM.

Take “GGUACUCAAAGAGUACCAAUACGAACAUGAGGAUCACCCAUGUAGGAUAUGCUACUCAAAGAGUAGCAGAAGGACAUGUGUCUA”: the “apparent Kd” value runs as follows: under setting [3], 29.6 nM; under setting [4], 160 nM.

Turning to “GGUGCACGCACAGGAUAUCCGGCGACGCUCGUCGGAGAAGGGUGACAUGAGGAUCACCCAUGUACGUGCAACUCAGUUUGAGAG”, the “apparent Kd” value reads like this: under setting [1], 35.7 nM; under setting [2], 28.1 nM.

Take “GUCAUACAUGAGGAUCACCCAUGUAAGGAUAUGCUAGCGGUCGGAAGAAUGACUGCUAGCAGAAGGUACAUGAU”: the “apparent Kd” value reads like this: under setting [3], 64.1 nM; under setting [4], 121 nM.

As for “CGGUGACGUGUAGGAUAUGGAGAUGGGUUUUGGCCAGAAGGACAUGAGGAUCACCCAUGUGGUAGAGGGUUGGCGGCUGCCCGU”, the “apparent Kd” value reads like this: under setting [3], 16.7 nM; under setting [4], 18.7 nM.

Consider “AACAGGACAGGAUAUACAUGAGGAUCACCCAUGUGAGAAUUAAGUAGAUUGCCACAGAGUAGAAGGGUCCUGGA”, for which the “apparent Kd” value by setting is: under setting [3], 66.6 nM; under setting [4], 91.2 nM.

“AUUUAUGUCAUAGGAUAUAUAAAUAAAUUUAUAACAUGAGGAUCACCCAUGUACUUUAGUAUGAGGUAGAAGGAUGAUAAGAGU”: the “apparent Kd” value reads like this: under setting [1], 35.1 nM; under setting [2], 26.7 nM.

“CCUCCCUGAGGAUAUCCACCCUCAUACAUGAGGAUCACCCAUGUUCAACCCUGGGUUCCCGGAGAAGGCAGCUUCC”: the “apparent Kd” value is, setting by setting: under setting [3], 260 nM; under setting [4], 263 nM.

In the case of “ACCUCGUCAGGAUAUCCUAUUAAUUGUUUCAUAUUUACGAUGGAGAAGGGACAUGAGGAUCACCCAUGUUGGUC”, the “apparent Kd” value under setting [3] is 35.5 nM and the “apparent Kd” value under setting [4] worked out at 58 nM.

Turning to “GGAUCGAUGUAGAAGGCUGUCCUAAAAUAGGACAGAGGAUAUACAUGAGGAUCACCCAUGUACUCCUUUAAAAUGAUCCAAAUA”, the “apparent Kd” value turned out to be 5.53 nM under setting [3] and 10.3 nM under setting [4].

As for “AUCAGCUCGUCAGGAUAUACGUCACUGCGUCAGCAGAGUGGUAAGAUCACAUGAGGAUCACCCAUGUAGAAGGGACGAGCUGAU”, the “apparent Kd” value under setting [3] was found to be 39.5 nM and the “apparent Kd” value under setting [4] amounted to 421 nM.

On to “AACAGCUCGUCAGGAUAUACGUCACUGCGUCAGCAGUGUGGUAAGAUCACAUGAGGAUCACCCAUGUAGAAGGGACGAGCUGAU”, for which the “apparent Kd” value is, setting by setting: under setting [3], 14.3 nM; under setting [4], 267 nM.

In the case of “CGCUACGUUUCGUAGCAGCUAGGUGAGGAUAUUCAAUUUUUCACAUGAGGAUCACCCAUGUAUGUGAAGAAGGCGCCUAGAAAG”, the “apparent Kd” value by setting is: under setting [1], 11.8 nM; under setting [2], 5.64 nM.

With “CCCUCAACAUGAGGAUCACCCAUGUAGGAUAUCGCUAUUGUAAUCAUGAAACAUGAUUACAAUAGCGAGAAGGACAUAUGUGGG”, the “apparent Kd” value under setting [3] worked out at 106 nM and the “apparent Kd” value under setting [4] worked out at 49.8 nM.

Take “CCUUUGAAGAUCCUAAAUUUCGACAUGAGGAUCACCCAUGUGCAGGAUAUCGUGCCAGUGAUGUACGAGAAGGGCAGACUCUGC”: the “apparent Kd” value under setting [3] was determined as 54.3 nM and the “apparent Kd” value under setting [4] came out at 58 nM.

Consider “GGAUCGCGUGUGAGGAUAUGCUCGACCUUGGUCGAGCAGAAGGCACAUGAGGAUCACCCAUGUGACCUCGGUCC”, for which the “apparent Kd” value is 87.5 nM under setting [3] and 451 nM under setting [4].

“CUCCCAUGUGUAGGAUAUAGAAAACCGAAAUGGCUAGAAGGACACAUGAGGAUCACCCAUGUAACCUUAACUUAGUGUACCGGG”: the “apparent Kd” value reads like this: under setting [3], 53.3 nM; under setting [4], 124 nM.

As to “UGCUACGUUUCGUAGCAGUGUCAUCGAGAAGGCCCUGACAUGAGGAUCACCCAUGUUGUUACAUGGGAGGAUAUCGAUGAUACG”, the “apparent Kd” value was 12 nM under setting [1] and 4.9 nM under setting [2].

On to “GGAUAGGACAGAGGAUAUACGUUCUAGAGAUACUAGCAAAAUUUCCUCACAUGAGGAUCACCCAUGUAGAAGGCUGUCCUAUCG”, for which the “apparent Kd” value reads like this: under setting [3], 15.1 nM; under setting [4], 282 nM.

Regarding “CUAUCUUAUGAGAAGGCGAUCAUGAAACAUGAUCGAGGAUAUCAUGUAAACAUGAGGAUCACCCAUGUAUGGGUAUUAUGGUAG”, the “apparent Kd” value by setting is: under setting [1], 175 nM; under setting [2], 57.1 nM.

Regarding “GGAUAGGACAGAGGAUAUACGUGUUAGAGAUACUAGCAAAAUUUCCUCACAUGAGGAUCACCCAUGUAGAAGGCUGUCCUAUCG”, the “apparent Kd” value under setting [3] was found to be 23.1 nM and the “apparent Kd” value under setting [4] was determined as 413 nM.

For the sequence “CCAUACAUGAGGAUCACCCAUGACAUGAGGAUCACCCAUGUGCAGGAUAUACGUGAUAUAAUAUAGUAGAAGGGCAGACCAAAA”, the “apparent Kd” value is 75.7 nM under setting [3] and 85.2 nM under setting [4].

As to “CGGCUACCCAGUAUGGGUAUUUUUACAGAAGGCCAGGCACAUGAGGAUCACCCAUGUCAAGUUUUGGAGGAUAUGUUAGUGUCG”, the “apparent Kd” value is, setting by setting: under setting [1], 5.58 nM; under setting [2], 4.25 nM.

As to “GAUAGAGAGCAGGAUAUCUUGGGUAAGUAUCGUAGAGAAGGGCUCACAUGAGGAUCACCCAUGUGGUCCAAGAU”, the “apparent Kd” value amounted to 14.2 nM under setting [3] and 32.6 nM under setting [4].

Consider “CGAUGUUAUGCAGGAUAUCUCUCUUGUUUGAGGAGAGAAGGGCAUAGGGAGACAUACGCCUUAUUACAUGAGGAUCACCCAUGU”, for which the “apparent Kd” value runs as follows: under setting [3], 8.83 nM; under setting [4], 8 nM.

As to “GGUUGUCAUCGUCAUCCUUUCGGUACAUGAGGAUCACCCAUGUAGGAUAUGCUGCGUUCGAUGUGGCAGAAGGGCGUGUGUGUU”, the “apparent Kd” value runs as follows: under setting [3], 22.1 nM; under setting [4], 40.5 nM.

As to “UUACUAUUACAGAAGGCUAAAUAAUAUAUAAAUGGAGGAUAUGUAACAUGAGGAUCACCCAUGUUUCACCCACAUGAGGAUCAC”, the “apparent Kd” value under setting [3] came out at 8.45 nM and the “apparent Kd” value under setting [4] worked out at 23.8 nM.

With “CAGAUCGGCUAGGAUAUCCAUGGUAUGUUACGAGGAGAAGGAGUCACAUGAGGAUCACCCAUGUCUCAUACUGA”, the “apparent Kd” value under setting [3] amounted to 24.7 nM and the “apparent Kd” value under setting [4] came out at 31.8 nM.

For the sequence “AAUAUAAAAGAGCUGGAUACUCAAACAUGAGGAUCACCCAUGUAGGAUAUCAGCACGAUAAGUGCUGAGAAGGACAACCAGCUC”, the “apparent Kd” value by setting is: under setting [3], 14.6 nM; under setting [4], 15.6 nM.

With “GAGUGGUAAAGAGGAUAUGCAUUGUUAUUCACUGCAGAAGGUUUUAACAUGAGGAUCACCCAUGUAGGACUAUUCCUGUGUUUC”, the “apparent Kd” value under setting [1] was found to be 14.6 nM and the “apparent Kd” value under setting [2] came to 12.5 nM.

On to “AUCGGAAUGUAGAAGGGUGACAUGAGGAUCACCCAUGUACAAAUGCGUUUUUCGGUAAUUGAUCCACAGGAUAUACUGUCCGAG”, for which the “apparent Kd” value is, setting by setting: under setting [1], 1080 nM; under setting [2], 794 nM.

As to “GUGAAGAUAGCAGGAUAUUUAUUUCCUACAUGAGGAUCACCCAUGUAGGUGAUCAGCCGAGUAAAGGAGAAGGGCUAUCUUUAC”, the “apparent Kd” value came to 30.9 nM under setting [1] and 21.3 nM under setting [2].

For the sequence “AUAGGGCUACACUGAAAGACACAUGAGGAUCACCCAUGUGAGAGAAGGGCUUCUGGAGGGCUGAGGUAGGAUAUUUCACCUGGG”, the “apparent Kd” value stood at 18.6 nM under setting [3] and 22.6 nM under setting [4].

On to “CAGUACUGAGGAUAUACAUGAGGAUCACCCAUGUGUUCCUGCUAGGAAACUAGCAAAAGUAGAAGGCAGUACUG”, for which the “apparent Kd” value is, setting by setting: under setting [3], 25.2 nM; under setting [4], 532 nM.

For “GGGCCCGGUGUGAGGAUAUCGGGUUUGAAAGGGCCCGAGAAGGCACAUGAGGAUCACCCAUGUAAGCCGGGCCC”, the “apparent Kd” value by setting is: under setting [3], 15.4 nM; under setting [4], 14.4 nM.

For the origin of these results see the EternaBench riboswitch data.
